What was measured:
Format in all cases: functional, cell-based
[1] = system: A549; test: Cytotoxicity against human A549 cells after 96 hrs by MTT assay; conditions: A549, 96 h
Method in brief: (§1)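 Cells kept in RPMI 1640 with 10% FBS, L-glutamine, penicillin/streptomycin at 37 °C, 5% CO2. 1.5 × 10³ cells/well seeded; after 24 h compounds added in DMSO at five final concentrations (0.01-10 […]), triplicate wells, 96 h exposure. MTT (0.5 mg/mL) 4 h at 37 °C, formazan dissolved in DMSO, A570 read. IC50 = 50% OD reduction vs control from dose-response curve.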

[2] = system: BGC-823; test: Cytotoxicity against human BGC823 cells after 96 hrs by MTT assay; conditions: BGC-823, 96 h; method in brief: as §1
[3] = system: Bel-7402; test: Cytotoxicity against human Bel7402 cells after 96 hrs by MTT assay; conditions: Bel-7402, 96 h; method in brief: as §1
[4] = system: HCT-8; test: Cytotoxicity against human HCT8 cells after 96 hrs by MTT assay; conditions: HCT-8, 96 h; method in brief: as §1
[5] = system: A2780; test: Cytotoxicity against human A2780 cells after 96 hrs by MTT assay; conditions: A2780, 96 h; method in brief: as §1

| SMILES | IC50 [1] [µM] | IC50 [2] [µM] | IC50 [3] [µM] | IC50 [4] [µM] | IC50 [5] [µM] |
| --- | --- | --- | --- | --- | --- |
| C/C=C(/C)C(=O)O[C@H]1[C@H](OC(=O)/C(C)=C\C)[C@]2(CO)[C@H](OC(C)=O)C[C@]3(C)C(=CC[C@@H]4[C@@]5(C)CC[C@H](O[C@@H]6O[C@H](C(=O)O)[C@@H](O)[C@H](O[C@@H]7OC[C@H](O)[C@H](O)[C@H]7O)[C@H]6O)[C@@](C)(CO)[C@@H]5CC[C@]43C)[C@@H]2CC1(C)C [GORDONOSIDE B] | > 10 | > 10 | > 10 | > 10 | > 10 |
| CC(=O)O[C@H]1C(=O)[C@@]2(C)[C@H]([C@H](OC(=O)c3ccccc3)[C@]3(O)C[C@H](OC(=O)[C@H](O)[C@@H](NC(=O)c4ccccc4)c4ccccc4)C(C)=C1C3(C)C)[C@]1(OC(C)=O)CO[C@@H]1C[C@@H]2O [PACLITAXEL] | 0.001 | 0.04 | 6.3 | 3.6 | 0.9 |
| C/C=C(/C)C(=O)O[C@H]1[C@H](OC(=O)/C(C)=C\C)[C@]2(CO)[C@H](OC(C)=O)C[C@]3(C)C(=CC[C@@H]4[C@@]5(C)CC[C@H](O[C@@H]6O[C@H](C(=O)O)[C@@H](O)[C@H](O[C@@H]7OC[C@H](O)[C@H](O)[C@H]7O)[C@H]6O)C(C)(C)[C@@H]5CC[C@]43C)[C@@H]2CC1(C)C [GORDONOSIDE D] | > 10 | > 10 | > 10 | > 10 | > 10 |
| C/C=C(/C)C(=O)O[C@H]1[C@H](OC(=O)/C(C)=C\C)[C@]2(CO)[C@H](O)[C@H](O)[C@]3(C)C(=CC[C@@H]4[C@@]5(C)CC[C@H](O[C@@H]6O[C@H](C(=O)O)[C@@H](O)[C@H](O[C@@H]7OC[C@H](O)[C@H](O)[C@H]7O)[C@H]6O)[C@@](C)(C(=O)OC)[C@@H]5CC[C@]43C)[C@@H]2CC1(C)C [GORDONOSIDE G] | > 10 | > 10 | > 10 | > 10 | > 10 |
| C/C=C(/C)C(=O)O[C@H]1[C@H](OC(=O)/C(C)=C\C)[C@]2(CO)[C@H](O)C[C@]3(C)C(=CC[C@@H]4[C@@]5(C)CC[C@H](O[C@@H]6O[C@H](C(=O)O)[C@@H](O)[C@H](O[C@@H]7OC[C@H](O)[C@H](O)[C@H]7O)[C@H]6O)[C@@](C)(C(=O)OC)[C@@H]5CC[C@]43C)[C@@H]2CC1(C)C [GORDONOSIDE F] | > 10 | > 10 | 1.3 | > 10 | 2 |
| C/C=C(/C)C(=O)O[C@H]1[C@H](OC(=O)/C(C)=C\C)[C@]2(CO)[C@H](O)C[C@]3(C)C(=CC[C@@H]4[C@@]5(C)CC[C@H](O[C@@H]6O[C@H](C(=O)O)[C@@H](O)[C@H](O[C@@H]7OC[C@H](O)[C@H](O)[C@H]7O)[C@H]6O)[C@@](C)(CO)[C@@H]5CC[C@]43C)[C@@H]2CC1(C)C [GORDONOSIDE A] | > 10 | > 10 | 4.7 | > 10 | 5.5 |
| C/C=C(/C)C(=O)O[C@H]1[C@H](OC(=O)/C(C)=C\C)[C@]2(CO)[C@H](O)C[C@]3(C)C(=CC[C@@H]4[C@@]5(C)CC[C@H](O[C@@H]6O[C@H](C(=O)O)[C@@H](O)[C@H](O[C@@H]7OC[C@H](O)[C@H](O)[C@H]7O)[C@H]6O)[C@@](C)(C=O)[C@@H]5CC[C@]43C)[C@@H]2CC1(C)C [GORDONOSIDE E] | > 10 | > 10 | 1.1 | 2.7 | 2 |
| C/C=C(/C)C(=O)O[C@H]1[C@H](OC(=O)/C(C)=C\C)[C@]2(CO)[C@H](O)C[C@]3(C)C(=CC[C@@H]4[C@@]5(C)CC[C@H](O[C@@H]6O[C@H](C(=O)O)[C@@H](O)[C@H](O[C@@H]7OC[C@H](O)[C@H](O)[C@H]7O)[C@H]6O)C(C)(C)[C@@H]5CC[C@]43C)[C@@H]2CC1(C)C [GORDONOSIDE C] | 1.8 | 2.5 | 0.7 | 1.2 | 0.4 |

Reference: ChEMBL document CHEMBL1151417, “Cytotoxic triterpenoid glycosides from the roots of Gordonia chrysandra” (J Nat Prod, 2009)
